V1R ag counter – activates human V1a receptor in oxytocin agonist counter-screen. activation, % at 3 µM. P37288. CHO-V1R cells, Fluo-8 calcium fluorescence, agonist mode; 0% DMSO, 100% 3 nM vasopressin. actives 0.25% (n = 320,000);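 active = activation above the mean activation of all tested compounds plus 3 SD, per screening run, cut at about 20% in these data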;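 also: signal is peak over basal fluorescence ratio across a 100 second FLIPR read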
TRPN1 ag – zebrafish TRPN1 (NompC) channel agonism. AID 1424. actives 0.18% (n = 220,000). activation, % at 3 µM. HEK293 zebrafish TRPN1-YFP, Fluo-8 calcium fluorescence; 100% = response to 87 µM carbachol;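 active = activation above its plate's cutoff, the mean activation of test wells on that plate plus 3 SD, cut at about 19% in these data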;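 also: 0% = DMSO alone and 100% = 87 µM carbachol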
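Material: zebrafish TRPN1-YFP in HEK293 cells; Doses: single test compound dose, 3 µM nominal, 0.3% DMSO; Timing: dye loading 1 h at 37 °C, then 30 min room temperature; Technique: intracellular calcium fluorescence with Fluo-8; Benchmarks: high carbachol 87 µM, low DMSO alone.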
OXTR potentiator – potentiates the human oxytocin receptor response. activation, % at 3 µM. actives 0.061% (n = 320,000). CHO-OTR cells, Fluo-8 calcium fluorescence, potentiator mode; 0% = oxytocin EC15, 100% = EC100. P30559;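 active = activation above that plate's cutoff, the mean activation of tested compounds plus 3 SD, cut at about 6.6% in these data, passing the limit was not always enough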;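 also: 100% uses oxytocin at 75 nM as the full agonist control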
Target sequence (P30559 whole entry, looked up): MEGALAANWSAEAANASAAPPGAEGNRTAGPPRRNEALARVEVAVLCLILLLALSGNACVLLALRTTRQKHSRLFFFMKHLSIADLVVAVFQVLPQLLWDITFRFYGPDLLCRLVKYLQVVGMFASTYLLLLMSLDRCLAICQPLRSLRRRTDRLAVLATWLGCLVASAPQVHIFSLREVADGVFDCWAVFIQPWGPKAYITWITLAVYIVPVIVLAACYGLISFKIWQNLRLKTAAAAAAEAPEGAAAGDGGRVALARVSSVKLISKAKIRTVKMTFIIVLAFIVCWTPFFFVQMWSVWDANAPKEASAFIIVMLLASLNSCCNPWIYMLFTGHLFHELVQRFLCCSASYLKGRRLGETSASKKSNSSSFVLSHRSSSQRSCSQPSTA
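Replication – single well per compound, singlicate · Assay system – CHO cell line stably expressing human OTR · Timing – 6 min pre-incubation, 100 s read · Measure – normalized max/min fluorescence ratio, % activation · Doses – 3.0 µM, one dose · Detection – Fluo-8 calcium dye fluorescence · Probe or stimulus – oxytocin near EC15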
TRPML3 agonist – activates the human TRPML3 channel; HEK293 TRPML3-YFP, Fluo-8 calcium fluorescence; 100% = the carbachol control signal; actives 0.29% (n = 220,000); activation, % at 3 µM; Q8TDD5;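 active = activation above its plate's cutoff, the mean activation of the plate's test wells plus 3 SD, cut at about 12% in these data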;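 also: 0% = DMSO only wells and 100% = carbachol wells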
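system = HEK293 cells stably carrying human TRPML3-YFP | doses = one concentration, 3 µM nominal, 0.3% DMSO | timing = dye loading 1 h 37 °C then 30 min ambient, 125 s read | detection = Fluo-8 calcium dye fluorescence, ex 470-495, em 515-575 nm | benchmarks = high control carbachol 87 µM, low control DMSO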
OXTR ag – activates the human oxytocin receptor. activation, % at 3 µM. P30559. actives 0.32% (n = 320,000). CHO-OTR cells, Fluo-8 calcium fluorescence; normalized: DMSO 0%, oxytocin 100%. AID 2435;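 active = activation above the mean of all tested compounds plus 3 SD, cutoff set per screening run, cut at about 20% in these data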;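 also: peak over basal fluorescence ratio from a 100 s FLIPR kinetic read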
* marks the source's active call; other numbers are inactive results; . = not tested or not shown; ! = repeats disagree. Most compounds without a hit are left out; they make up all but 0.58% or so of the library.

SMILES | V1R ag counter | TRPN1 ag | OXTR potentiator | TRPML3 agonist | OXTR ag
O=C(Nc1ccccc1Cc1ccccc1)c1ccccc1NS(=O)(=O)c1ccc(Cl)s1 | 11 | 19* | -14 | 5 | 14
CC(C)CSC1=NSC2=NC(=O)/C(=C\c3coc4ccccc4c3=O)C(=N)N12 | 43* | 21* | -21 | 13* | 121*
COc1cc(/C=C(\C#N)c2nc3ccccc3[nH]2)cc(OC)c1O | 29* | 22* | -10 | 7 | 28*
CN(C)CCCN(C(=O)COc1ccccc1)c1nc2ccc(Cl)cc2s1 | 7 | 1 | -9 | 1 | 9
COc1cc(/C=N/N2C(=O)CSC2=S)cc(Br)c1O | . | 41* | . | 24* | .
CCOc1ccc(NS(=O)(=O)c2ccc(C(=O)NCC(c3cccs3)N3CCOCC3)cc2)cc1 (stereo unspecified) | 26* | . | -21 | . | 26*
CN(CC(=O)NC1CCCc2ccccc21)C1CCCCC1 (stereo unspecified) | -1 | -1 | -7 | 1 | 0
O=C(NNC(=O)C1CC(=O)N(Cc2ccccc2)C1)c1ccc(F)cc1 (stereo unspecified) | 1 | . | 1 | . | 0
Oc1ccccc1C1CCCCC1c1ccccc1 (stereo unspecified) | -1 | . | -18 | . | -2
O=C(O)c1ccccc1C(=O)Nc1cccc([N+](=O)[O-])c1 | 0 | -2 | 4 | 1 | 2
NC(CCCCc1ccccc1)c1cccc2ccccc12 (stereo unspecified) | 3 | . | -16 | . | 21*
COc1cc(/C=C/C(=O)OCC(=O)N2c3ccccc3NC(=O)C2(C)C)cc(OC)c1OC | 4 | . | -5 | . | 0
Nc1ccccc1C(=O)N/N=C1\C2CN3CCN(C2)CC1(c1ccccc1)C3 | 0 | 1 | 14* | 1 | 1
CC(=O)OC1CC[C@@]2(C)C(CCC3C2CC(=O)[C@@]2(C)C3CC3CC(C)=CC(=O)C32)C1 (stereo partly specified) | . | 0 | . | 1 | .
COc1ccc(/C(N)=N/OC(=O)CN(C)S(=O)(=O)c2ccc(C)cc2)cc1 | . | -1 | . | 84* | .
O=[N+]([O-])c1ccc(C2=NN(c3ccccc3)C(c3ccco3)C2)cc1 (stereo unspecified) | . | 24* | . | 12* | .
CCn1c(=O)c(C(=O)NNC(=O)c2ccccc2F)c(O)c2ccccc21 | 52* | . | -11 | . | 28*
Cc1ccc(C)c(C(=O)N(Cc2nc(-c3ccc(Cl)cc3)no2)C(C)C)c1 | 0 | 1 | -8 | 28* | 0
CCCCCCCCCCCCCCCCn1cc[n+](C)c1 | 35* | 1 | -20 | 0 | 25*
CCOC(=O)c1ccc2c(c1)N(C)C(=O)c1ccccc1S2 | -1 | . | -6 | . | -3
CCn1c(CN(C)c2ccccc2)nc2ccccc21 | -1 | . | 5 | . | -2
O=C(CC(=O)c1ccccc1)Nc1ccccc1C(F)(F)F | 0 | . | -19 | . | -2
CCCN1C(=O)c2cccc3c(N4CCCCC4)ccc(c23)C1=O | 3 | 23* | -4 | 7 | 5
CC(Oc1ccc(C(=O)c2ccccc2)cc1)C(=O)Nc1ccc(S(N)(=O)=O)cc1 (stereo unspecified) | 22* | 16 | -11 | 3 | 33*
O=C(c1cc(C2CC2)nn1-c1ccccc1)N1CCN(S(=O)(=O)c2cccc(F)c2)CC1 | 2 | . | 1 | . | 0
SMILES | V1R ag counter | TRPN1 ag | OXTR potentiator | TRPML3 agonist | OXTR ag
CCOc1ccc(-c2c(C(=O)N/N=C/c3ccco3)nnn2-c2nonc2N)cc1 | 16 | . | -6 | . | 6
Cc1cc(C)c(OCC(=O)Nc2ccccc2N2CCOCC2)c(C)c1 | 18 | 24* | -12 | 15* | 14
COc1ccc(C(CC(=O)O)NC(=O)COc2cc(C)ccc2C)cc1OC (stereo unspecified) | 0 | 0 | -4 | 1 | 0
CC12CCC(=O)N1C(C(=O)N1CCN(c3ccc(C(F)(F)F)cc3[N+](=O)[O-])CC1)CS2 (stereo unspecified) | 2 | . | -8 | . | 2
Cc1ccc(-c2nc(CS(=O)(=O)CC(=O)NCCN3CCCC3)c(C)o2)cc1 | -1 | . | -4 | . | -3
O=S(=O)(c1ccccc1F)N1CCN(Cc2cc3c(cc2Br)OCCO3)CC1 | 1 | . | -6 | . | -1
O=C(Nc1ccccc1)Nc1cccc(C(F)(F)F)c1 | 11 | 24* | -11 | 14* | 9
COc1ccc(/C=C2\CCc3c2nc2ccccc2c3C(=O)O)cc1OC | 11 | 1 | -4 | 1 | 11
CC(C)Cc1ccc(C(C)C(=O)Nc2ccccc2O)cc1 (stereo unspecified) | 40* | 46* | -34 | 22* | 42*
CC[n+]1ccccc1/C=C1\Sc2ccc(C)cc2N1C | 0 | . | -18 | . | 0
COc1cccc(-c2ccc(NC(=O)C3CCCN(Cc4cnn(C(C)C)c4)C3)cc2)c1 (stereo unspecified) | 17 | . | -10 | . | 19
O=C(NCc1ccc(Cl)s1)C1CCC(=O)N(CCc2cccc(F)c2)C1 (stereo unspecified) | 1 | . | -2 | . | 0
O=C(NCC(c1cccs1)N1CCOCC1)c1ccc(OCc2ccccc2)cc1 (stereo unspecified) | 3 | . | 1 | . | 1
Cc1nn(CCCC(=O)NCc2ccc(F)cc2)c(=O)c2nccn12 | -1 | . | 0 | . | 0
CCOC(=O)c1sc(NC(=O)c2cc(-c3ccc(C)cc3)nc3ccccc23)c(C#N)c1C | 0 | 0 | 6 | 0 | 2
O=C(Cn1nc(-c2ccccc2)oc1=O)OCC(=O)c1ccc(F)c(F)c1 | 1 | . | -7 | . | 2
COc1ccc(NC(=O)Nc2ccc(CC(=O)O)cc2)cc1 | 0 | 0 | -4 | 0 | 0
Oc1ccc(C23CCCC2C2(CCCC2)c2ccc(O)cc2O3)c(O)c1 (stereo unspecified) | 28* | . | -15 | . | 39*
CC(C(=O)Nc1ccc(F)c(F)c1F)N(C)Cc1cccs1 (stereo unspecified) | -1 | . | -5 | . | -2
COc1cc(N2CCCC2)c(OC)cc1/C=C(/C#N)c1cccc(F)c1 | 21* | 16 | -12 | 1 | 21*
CC(C)c1nnc(N2C(=O)C(O)=C(C(=O)c3cccs3)C2c2ccccc2)s1 (stereo unspecified) | . | 183* | . | 114* | .
COc1ccc(NC(=O)CC23CC4CC(C2)CC(n2nnc(C)n2)(C4)C3)cc1 | 1 | 1 | -11 | 1 | -1
COc1ccc(N2CCN(CCC(O)c3ccc4ccccc4c3)CC2)cc1 (stereo unspecified) | 12 | . | -18 | . | 9

Screening results (PubChem)
